Test results taken from article PMC3008344 (Molecular nutrition & food research, 2009).

Assays:
[1] = system: MDA-MB-231-GFP human breast cancer cells; test: Annexin V-PE apoptosis assay; type: cell-based; conditions: MDA-MB-231-GFP cells; for Induction of apoptosis (annexin V-PE positive cells): 5 day treatments
[2] = system: MDA-MB-231-GFP human breast cancer cells; test: Colony formation assay; type: cell-based; conditions: for IC50: Homo sapiens, 240 h, read-out: IC50 for inhibition of colony formation; for Effect on colony formation: MDA-MB-231-GFP cells, 10 days, 10–40 μM range tested
In short: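 MDA-MB-231-GFP cells were seeded at 1000 per 100 mm plate in 2% FBS medium and grown 3 days to form small colonies. They were then treated 10 days with test compound at 10–40 μM (positive control 5–15 μM) or DMSO/ethanol (1:4) vehicle. Colonies were methanol-fixed, stained with 0.1% methylene blue and counted by image analysis. Survival (%) = colonies treated/control × 100. IC50 came from survival curves; mean ± SD, ≥2 experiments.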

[3] = system: MDA-MB-231-GFP human breast cancer cells; test: Visible lung metastases counted at sacrifice; type: in vivo, Nu/Nu female BALB/c mice; conditions: 500 mg/kg diet each, control 70%
[4] = system: MDA-MB-231-GFP tumor tissue; test: Tumor immunohistochemistry: Ki-67 proliferation; type: in vivo, Nu/Nu female BALB/c mice; conditions: tumor tissue from 5 mice/group, 500 mg/kg diet
In short: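 Female Nu/Nu BALB/c mice (6 weeks) received 2 × 10^6 MDA-MB-231-GFP cells s.c. (inguinal) in 50% matrigel. At ~25 mm3 they were randomised (10/group) to tocopherol-stripped AIN-76A diet with 33 IU all-rac-α-tocopherol acetate/kg, ± test form at 500 mg/kg, for 24 days. Formalin-fixed tumours were cut into 5 μm sections and stained for Ki-67. Positive cells were counted in 5 fields (400×) per tumour, 5 mice/group; Mann-Whitney test.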

[5] = system: MDA-MB-231-GFP tumor tissue; test: Tumor immunohistochemistry: TUNEL apoptosis; type: in vivo, Nu/Nu female BALB/c mice; conditions: tumor tissue from 5 mice/group, 500 mg/kg diet
In short: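 Xenografts came from female Nu/Nu BALB/c mice carrying s.c. MDA-MB-231-GFP tumours in matrigel. From ~25 mm3, mice were fed for 24 days a tocopherol-stripped AIN-76A basal diet (33 IU all-rac-α-tocopherol acetate/kg) with or without 500 mg/kg test vitamin E form. TUNEL (ApopTag) staining was done on deparaffinised 5 μm sections of formalin-fixed tumours. Brown nuclei were scored in 15 fields (400×) per tumour, 5 mice/group; Mann-Whitney test.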

PARP = test: Western blot of PARP cleavage; type: cell-based, human; conditions: MDA-MB-231-GFP cells; for PARP cleavage: 5 days
In short: (§1)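 Whole-cell extracts came from the same 5-day-treated MDA-MB-231-GFP samples (2% FBS) used for annexin V analysis. Blots were incubated overnight at 4°C with primary antibody in 0.1% BSA/TBST against PARP (cleavage), Survivin, DR5 or GAPDH. After TBST washes they were probed with HRP-conjugated secondary antibody.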

Survivin = test: Western blot of Survivin protein expression; type: cell-based, human; conditions: MDA-MB-231-GFP cells; for Survivin protein expression: 5 days
In short: as §1

DR5 = test: Western blot of DR5 protein expression; type: cell-based, human; conditions: MDA-MB-231-GFP cells; for DR5 protein expression: 5 days
[6] = system: BALB/c 66cl-4-GFP mouse mammary cancer cells; conditions: formulated in liposomes, oral gavage, BALB/c 66cl-4-GFP cells; cited from earlier work
[7] = system: human MDA-MB-231 breast cancer cells; conditions: supplemented in the diet, MDA-MB-231 cells; cited from earlier work

SMILES: Cc1c(O)cc2c(c1C)O[C@](C)(CCC[C@H](C)CCC[C@H](C)CCCC(C)C)CC2 [γT, RRR-γ-tocopherol]
- Induction of apoptosis (annexin V-PE positive cells) [1]: induced dose-dependent apoptosis
- IC50 [2]: 11.8 µM
- Incidence of visible lung metastases [3]: 30%
- Decrease of Ki-67 positive cells in tumor in comparison to control group [4]: no significant difference
- Increase of TUNEL positive cells in tumor in comparison to control group [5]: 1.9 fold
- PARP cleavage (PARP): PARP cleavage
- Survivin protein expression (Survivin): downregulation of anti-apoptotic Survivin
- DR5 protein expression (DR5): upregulation of pro-apoptotic death receptor DR5
- Tumor growth in syngeneic mouse model [6]: suppressed tumor growth

SMILES: Cc1c(C)c2c(c(C)c1O)CC[C@@](C)(CCC[C@H](C)CCC[C@H](C)CCCC(C)C)O2 [αT, RRR-α-tocopherol]
- Block of α-TEA-induced apoptosis by αT ([1]; 10 μM αT plus 10 μM α-TEA, 5 days): 70%
- Block of γT-induced apoptosis by αT ([1]; 10 μM αT plus 40 μM γT, 5 days): 60%
- Effect on colony formation [2]: no inhibitory effect
- Incidence of visible lung metastases [3]: 60%
- Decrease of Ki-67 positive cells in tumor in comparison to control group [4]: but not αT or αT + γT groups
- Increase of TUNEL positive cells in tumor in comparison to control group [5]: but not in the αT or αT + γT groups
- Effect of αT co-treatment on γT- and α-TEA-induced cleavage of PARP (PARP): blocked
- PARP cleavage (PARP): did not cause cleavage of PARP
- Effect of αT co-treatment on γT- and α-TEA-induced downregulation of Survivin (Survivin): blocked
- Survivin protein expression (Survivin): did not downregulate Survivin
- Effect of αT co-treatment on γT- and α-TEA-induced upregulation of DR5 (DR5): blocked
- DR5 protein expression (DR5): induced an increase in DR5 protein expression

SMILES: Cc1c(C)c2c(c(C)c1OCC(=O)O)CC[C@@](C)(CCC[C@H](C)CCC[C@H](C)CCCC(C)C)O2 [α-TEA, RRR-α-tocopherol ether-linked acetic acid analog]
- Induction of apoptosis (annexin V-PE positive cells) [1]: induced dose-dependent apoptosis
- IC50 [2]: 4.8 µM
- Incidence of visible lung metastases [3]: 30%
- Decrease of Ki-67 positive cells in tumor in comparison to control group [4]: 39%
- Increase of TUNEL positive cells in tumor in comparison to control group [5]: 2.1 fold
- PARP cleavage (PARP): PARP cleavage
- Survivin protein expression (Survivin): downregulation of anti-apoptotic Survivin
- DR5 protein expression (DR5): upregulation of pro-apoptotic death receptor DR5
- Tumor growth in syngeneic mouse model [6]: suppressed tumor growth

SMILES: Cc1c(C)c2c(c(C)c1O)CCC(C)(CCCC(C)CCCC(C)CCCC(C)C)O2 (racemic) [all-rac-αT, all-racemic-α-tocopherol]
- Effect on colony formation [2]: no inhibitory effect
- Incidence of visible lung metastases [3]: 30%
- Tumor burden in xenograft model [7]: reduced tumor burden
- Decrease of Ki-67 positive cells in tumor in comparison to control group [4]: 23%
- Increase of TUNEL positive cells in tumor in comparison to control group [5]: 2.1 fold
- PARP cleavage (PARP): did not cause cleavage of PARP
- Survivin protein expression (Survivin): did not downregulate Survivin
- DR5 protein expression (DR5): induced an increase in DR5 protein expression
- Tumor growth in syngeneic mouse model [6]: suppressed tumor growth
